Results as given in ChEMBL document CHEMBL2396655, “Design, synthesis, and biological evaluation of (E)-N-aryl-2-arylethenesulfonamide analogues as potent and orally bioavailable microtubule-targeted anticancer agents” (J Med Chem, 2013).
Values after ≈ are worked out from the molar mass of the structure shown. Active and inactive are the calls of the source. The calls are words filed in the database; no cut-off is given here.

Assays:
Tubulin (Sus scrofa) [1] = target: T1, Tubulin (Sus scrofa) (UniProt P02554+P02550); test: Competitive binding affinity to pig brain tubulin paclitaxel binding site at 0.1 to 100 uM after 1 hr by mass spectrophotometric analysis in presence of paclitaxel and GTP
Outline: (§1)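 Porcine brain tubulin (1.0 mg/mL) in PIPES 80 mM, MgCl₂ 2 mM, EGTA 0.5 mM, pH 6.9, at 37 °C. […] Competitor was 0.1–100 μM for 1 h. Unbound ligand in the 30 kDa ultrafiltrate was measured by MS. Runs were in triplicate; IC50 came from a Hill fit.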

K562 = test: Cytotoxicity against human K562 cells after 96 hrs by trypan blue exclusion assay; assay type: functional, cell-based; details: for IC50 / GI50: K562, 96 h
Outline: (§2)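 Cells were grown in DMEM or RPMI with 10% FBS and plated at 2.5×10⁴ cells/well in 12-well dishes. Compounds were added 24 h later at various concentrations. After 96 h, viable cells were counted by trypan blue exclusion from duplicate wells. Results are the mean of two independent experiments.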

[2] = Solubility of the compound in water; assay type: physicochemical
DU-145 = test: Cytotoxicity against human DU145 cells after 96 hrs by trypan blue exclusion assay; assay type: functional, cell-based; details: for IC50 / GI50: DU-145, 96 h; outline: as §2
Bos taurus [3] = species on record: Bos taurus; test: Inhibition of bovine brain tubulin assessed as destabilization of microtubule polymerization at 10 uM over 40 mins by spectrophotometric analysis
Outline: (§3)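 Purified bovine brain tubulin was incubated at 37 °C with 10 μM compound, DMSO or reference agents. Polymerization was followed as rising absorbance at 340 nm over 40 min. Data are representative of three independent experiments.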

NCI-H417 = test: Cytotoxicity against human NCI-N417 cells after 96 hrs by trypan blue exclusion assay; assay type: functional; details: NCI-H417, 96 h
Outline: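 Cells grown in DMEM or RPMI with 10% FBS and 1 unit/mL penicillin-streptomycin, seeded in 12-well dishes at 2.5 ×10⁴ cells/mL/well. Compound added 24 h later at various concentrations. Viable cells counted by trypan blue exclusion from duplicate wells after 96 h. Value taken from dose-response curves of two independent experiments.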

LNCaP = test: Cytotoxicity against human LNCAP cells after 96 hrs by trypan blue exclusion assay; assay type: functional; outline: as §2
HCT-15 = test: Cytotoxicity against human HCT15 cells after 96 hrs by trypan blue exclusion assay; assay type: functional; details: HCT-15, 96 h; outline: as §2
A-431 = test: Cytotoxicity against human A431 cells after 96 hrs by trypan blue exclusion assay; assay type: functional; details: A-431, 96 h; outline: as §2
MIA PaCa-2 = test: Cytotoxicity against human MIAPaCa2 cells after 96 hrs by trypan blue exclusion assay; assay type: functional; details: MIA PaCa-2, 96 h; outline: as §2
PC-3 = test: Cytotoxicity against human PC3 cells after 96 hrs by trypan blue exclusion assay; assay type: functional; details: PC-3, 96 h; outline: as §2
[4] = Cytotoxicity against human H80 cells after 96 hrs by trypan blue exclusion assay; assay type: functional; details: H80, 96 h; outline: as §2
BT-474 = test: Cytotoxicity against human BT474 cells after 96 hrs by trypan blue exclusion assay; assay type: functional; details: BT-474, 96 h; outline: as §2
MOLT-4 = test: Cytotoxicity against human MOLT4 cells after 96 hrs by trypan blue exclusion assay; assay type: functional; details: MOLT-4, 96 h; outline: as §2
HCT-116 = test: Cytotoxicity against human HCT116 cells after 96 hrs by trypan blue exclusion assay; assay type: functional; details: HCT-116, 96 h; outline: as §2
Daudi = test: Cytotoxicity against human Daudi cells after 96 hrs by trypan blue exclusion assay; assay type: functional; outline: as §2
[5] = Cytotoxicity against human U87 cells after 96 hrs by sulforhodamine B assay; assay type: functional, cell-based, U-87MG ATCC; details: U-87 MG
OVCAR-3 = test: Cytotoxicity against human OVCAR3 cells after 96 hrs by trypan blue exclusion assay; assay type: functional; details: OVCAR-3, 96 h; outline: as §2
SK-OV-3 = test: Cytotoxicity against human SKOV3 cells after 96 hrs by trypan blue exclusion assay; assay type: functional; details: SK-OV-3, 96 h; outline: as §2
T47D = test: Cytotoxicity against human T47D cells after 96 hrs by trypan blue exclusion assay; assay type: functional; outline: as §2
[6] = Cytotoxicity against human NAMALWA cells after 96 hrs by trypan blue exclusion assay; assay type: functional; details: NAMALVA; outline: as §2
[7] = Cytotoxicity against human RF48 cells after 96 hrs by trypan blue exclusion assay; assay type: functional; details: RF48, 96 h; outline: as §2
BT-20 = test: Cytotoxicity against human BT20 cells after 96 hrs by trypan blue exclusion assay; assay type: functional; details: BT-20, 96 h; outline: as §2
NCI-H187 = test: Cytotoxicity against human NCI-H187 cells after 96 hrs by trypan blue exclusion assay; assay type: functional; details: NCI-H187, 96 h; outline: as §2
[8] = Cytotoxicity against human Caco2 cells after 1 hr by Alamar Blue assay; assay type: cell-based; details: Caco-2 cells, read-out: LD50
CCRF-CEM [9] = test: Growth inhibition of human CEM cells; assay type: functional
CEM/C2 = test: Growth inhibition of multidrug-resistant human CEM/C2 cells; assay type: functional
CCRF-CEM [10] = test: Resistance factor, ratio of GI50 for multidrug-resistant human CEM/C2 cells to GI50 for human CEM cells; assay type: functional
Tubulin (Sus scrofa) [11] = target: T1, Tubulin (Sus scrofa); test: Competitive binding affinity to pig brain tubulin vinblastine binding site at 0.1 to 100 uM after 1 hr by mass spectrophotometric analysis in presence of vinblastine; outline: as §1
[12] = Growth inhibition of multidrug-resistant human MES-SA/Dx5 cells; assay type: functional
MCF7 = test: Cytotoxicity against human MCF7 cells after 96 hrs by trypan blue exclusion assay; assay type: functional; details: MCF7, 96 h; outline: as §2
MES-SA = test: Resistance factor, ratio of GI50 for multidrug-resistant human MES-SA/Dx5 cells to GI50 for human MES-SA cells; assay type: functional
[13] = Growth inhibition of human MES-SA cells; assay type: functional
2008 [14] = test: Resistance factor, ratio of GI50 for paclitaxel-resistant human 2008/17/4 cells to GI50 for human 2008 cells; assay type: functional
[15] = Growth inhibition of paclitaxel-resistant human 2008/17/4 cells; assay type: functional
Outline: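 Cells grown in DMEM or RPMI with 10% FBS and penicillin-streptomycin, seeded at 2.5 × 10⁴ cells/mL/well; compound added 24 h later over a concentration range. After 96 h, viable cells counted by trypan blue exclusion in duplicate wells. GI₅₀ is the concentration giving 50% growth inhibition, reported as mean ± SD of two independent experiments.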

Bos taurus [16] = species on record: Bos taurus; test: Effect on bovine brain tubulin assessed as stabilization of microtubule polymerization at 10 uM over 40 mins by spectrophotometric analysis; outline: as §3
2008 [17] = test: Growth inhibition of human 2008 cells; assay type: functional

Row | inhibition (Bos taurus [3]) | Compound | Activity (K562) | IC50 (K562) [µM] | Activity (DU-145) | IC50 (DU-145) [µM] | GI50 (K562) [µM] | GI50 (NCI-H417) [µM] | GI50 (DU-145) [µM] | GI50 (LNCaP) [µM] | GI50 (A-431) [µM] | IC50 [5] [µM] | GI50 (BT-20) [µM] | also measured
1 | – | CC(=O)O[C@@]12CO[C@@H]1C[C@H](O)[C@@]1(C)C(=O)[C@H](O)C3=C(C)[C@@H](OC(=O)[C@H](O)[C@@H](NC(=O)OC(C)(C)C)c4ccccc4)C[C@@](O)([C@@H](OC(=O)c4ccccc4)[C@H]21)C3(C)C | – | – | – | – | – | – | – | – | – | – | – | Activity (Tubulin (Sus scrofa) [1]): Active
2 | Active | COc1cc(OC)c(/C=C/S(=O)(=O)Nc2ccc(OC)c(NCC(=O)O)c2)c(OC)c1 | Dose-dependent effect | 0.02 | Dose-dependent effect | 0.4 | – | – | – | – | – | – | – | solubility [2]: 10 mg/mL (≈ 22.1 mM)
3 | – | COc1ccc(NS(=O)(=O)/C=C/c2c(OC)cc(OC)cc2OC)cc1 | Dose-dependent effect | 0.075 | Dose-dependent effect | 0.2 | 0.075 | 0.05 | 0.075 | 0.1 | 0.03 | 0.229 | 0.25 | GI50 (HCT-15): 0.1 µM; GI50 (MIA PaCa-2): 0.1 µM; GI50 (PC-3): 0.1 µM; GI50 [4]: 0.1 µM; GI50 (BT-474): 0.25 µM; GI50 (MOLT-4): 0.1 µM; GI50 (HCT-116): 0.1 µM; GI50 (Daudi): 0.1 µM; GI50 (OVCAR-3): 0.1 µM; GI50 (SK-OV-3): 0.1 µM; GI50 (T47D): 0.1 µM; GI50 [6]: 0.1 µM; GI50 [7]: 0.025 µM; GI50 (NCI-H187): 0.1 µM
4 | – | O=c1cc[nH]c(=S)[nH]1 [THIOURACIL] | – | – | – | – | – | – | – | – | – | – | – | CC50 at 1 h [8]: > 1000 µM
5 | – | COc1cc(OC)c(/C=C/S(=O)(=O)Nc2ccc(OC)c(O)c2)c(OC)c1 | Dose-dependent effect | 0.015 | Dose-dependent effect | 0.03 | 0.015 | 0.01 | 0.05 | 0.05 | 0.6 | 0.026 | 0.25 | GI50 [4]: 0.025 µM; GI50 (OVCAR-3): 0.1 µM; GI50 [6]: 0.025 µM
6 | – | CC[C@@]1(O)C(=O)OCc2c1cc1n(c2=O)Cc2cc3ccccc3nc2-1 [CAMPTOTHECIN] | – | – | – | – | – | – | – | – | – | – | – | GI50 (CCRF-CEM [9]): 0.002 µM; GI50 (CEM/C2): 1 µM; RatioGI50 (CCRF-CEM [10]): 500
7 | – | CC[C@]1(O)C[C@H]2CN(CCc3c([nH]c4ccccc34)[C@@](C(=O)OC)(c3cc4c(cc3OC)N(C=O)[C@H]3[C@@](O)(C(=O)OC)[C@H](OC(C)=O)[C@]5(CC)C=CCN6CC[C@]43[C@@H]65)C2)C1 | – | – | – | – | – | – | – | – | – | – | – | Activity (Tubulin (Sus scrofa) [11]): Active
8 | Active | COC(=O)Nc1nc2cc(C(=O)c3cccs3)ccc2[nH]1 | – | – | – | – | – | – | – | – | – | – | – | –
9 | Active | COc1cc(OC)c(/C=C/S(=O)(=O)Nc2ccc(OC)c(NC(C)(C)C(=O)O)c2)c(OC)c1 | Dose-dependent effect | 0.005 | Dose-dependent effect | 0.07 | 0.01 | 0.03 | 0.15 | 0.1 | 0.15 | 0.09 | 0.1 | solubility [2]: 10 mg/mL (≈ 20.8 mM); GI50 [12]: 0.09 µM; GI50 (HCT-15): 0.2 µM; GI50 (MCF7): 0.08 µM; GI50 (MIA PaCa-2): 0.08 µM; RatioGI50 (MES-SA): 1.3; GI50 (BT-474): 0.15 µM; GI50 [13]: 0.07 µM
10 | – | CC(=O)O[C@H]1C(=O)[C@@]2(C)[C@H]([C@H](OC(=O)c3ccccc3)[C@]3(O)C[C@H](OC(=O)[C@H](O)[C@@H](NC(=O)c4ccccc4)c4ccccc4)C(C)=C1C3(C)C)[C@]1(OC(C)=O)CO[C@@H]1C[C@@H]2O [PACLITAXEL] | – | – | – | – | – | – | – | – | – | – | – | RatioGI50 2008 [14]: 600; GI50 [15]: 2 µM; GI50 [12]: 0.75 µM; RatioGI50 (MES-SA): 190; Activity (Bos taurus [16]): Active; GI50 [13]: 0.004 µM; GI50 2008 [17]: 0.003 µM
